AI-2 QS mod: modulators of Vibrio harveyi AI-2 quorum sensing system. Vibrio harveyi JMH597 AI-2 luminescence/OD600 ratio, 9 h; hits give low values; strain lacks LuxN and CqsS sensors; 0 = neutral-control median. 300,000 compounds, 0.4% hits. activity change, % at 7.5 µM; in the data active = activity change below about -75%, passing the limit was not always enough;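 note: luminescence divided by OD600 gain over 9 h not by final OD600 alone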
GSK3 alpha inh: inhibitors of human GSK-3 alpha kinase | ADP-Glo luminescence, 60 min | P49840 | AID 2650 | 320,000 compounds, 0.1% hits | inhibition, % at 10 µM;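 active = more than half of replicates show inhibition above 20%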;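 note: GST-tagged GSK-3 alpha with peptide substrate and 25 µM ATP; 0% = DMSO neutral wells and 100% = GW8510 positive control wells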
Target sequence (P49840 whole entry, looked up): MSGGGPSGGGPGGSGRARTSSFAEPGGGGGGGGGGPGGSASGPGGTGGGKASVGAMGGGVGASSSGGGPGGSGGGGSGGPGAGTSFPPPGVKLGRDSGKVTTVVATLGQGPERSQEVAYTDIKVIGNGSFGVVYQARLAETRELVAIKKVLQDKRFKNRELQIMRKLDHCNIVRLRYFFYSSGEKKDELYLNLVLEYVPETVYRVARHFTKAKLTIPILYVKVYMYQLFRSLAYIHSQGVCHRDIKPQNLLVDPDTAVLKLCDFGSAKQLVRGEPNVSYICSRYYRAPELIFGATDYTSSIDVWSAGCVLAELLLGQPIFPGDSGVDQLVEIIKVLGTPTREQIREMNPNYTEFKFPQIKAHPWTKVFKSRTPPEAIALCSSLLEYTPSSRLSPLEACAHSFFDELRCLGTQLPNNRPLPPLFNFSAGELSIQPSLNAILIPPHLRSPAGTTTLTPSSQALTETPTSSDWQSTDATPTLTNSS
GSK3beta inhib: blocks human GSK3beta kinase activity. P49841. GST-GSK3beta kinase, ADP-Glo luminescence, 60 min; hits give low values. activity score (negative = inhibition), % at 10 µM. 300,000 compounds, 0.038% hits;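 active = more than half of replicate wells score below -50%, meaning over 50% inhibition versus plate controls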;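 note: 0% = median DMSO wells and -100% = median GW8510 positive control wells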
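Test system – GST-tagged human GSK3beta kinase, cell-free · Incubation – 60 min enzyme reaction, room temperature · Signal – ADP-Glo luminescence · Also added – peptide substrate and ATP at 25 µM · Controls – DMSO neutral wells and GW8510 at 20 µM as positive · Buffer or medium – Tris/MgCl2 kinase buffer · Measure – Luminescence-derived activity versus plate DMSO and GW8510 wells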
STK33 kinase inh: inhibitors of human STK33 kinase; inhibition, % at 10 µM; purified STK33, MBP phosphorylation, ADP-Glo luminescence; Q9BYT3; 320,000 compounds, 0.073% hits;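 active = inhibition at or above 25%, using the most active replicate where run in duplicate; inactive = inhibition below 25%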
PolyA inhibitor: yeast polyadenylation inhibition; activity score, % at 12 µM; S. cerevisiae SKY197-pL101 polyadenylation reporter, beta-gal luminescence; efflux-impaired pdr1/pdr3 knockout yeast; score 100 = 6 SD above DMSO; 300,000 compounds, 0.02% hits;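 active = lowest replicate activity score at least 50, where 100 means six control SD above control mean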;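 note: yeast exposed to compound for 9 h at 30 °C; higher score means more reporter readthrough which indicates perturbed polyadenylation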
CR mimetic SO: yeast age-related superoxide inhibition as caloric restriction mimetic. S. cerevisiae aged cells, superoxide DHE fluorescence; hits give low values. superoxide response (% of plate mean), % at 10 µM. 330,000 compounds, 0.18% hits;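 active = superoxide response under a set limit, about three screen SD below normal, cut at about 65% in these data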;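 note: yeast aged for seven days with compound at 30 °C before DHE staining; 100% = average MFI of all compound-treated wells on the plate with controls excluded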
Numbers without * were called inactive; ? = inconclusive; nt = no result shown. Hits are enriched below; roughly 0.72% of the tested compounds scored in any of these assays.

SMILES	AI-2 QS mod	GSK3 alpha inh	GSK3beta inhib	STK33 kinase inh	PolyA inhibitor	CR mimetic SO
CCCC1=C(C(=O)OCC)C(c2ccc(O)cc2)n2ncnc2N1 (stereo not given)	11.5	19.8	-20.8	2.2	7.7	96.9
O=C(COC(=O)c1ccc(O)cc1O)Nc1ccc(Cl)cn1	-82.9*	20.7	-2.8	2.5	6.2	120.0
COc1ccc(N=C(c2ccccc2)c2c(C)[nH]n(-c3ccccc3)c2=O)c(OC)c1	21.2	-6.6	0.5	-0.7	1.1	112.0
CCOC(=O)C1=C(C)Nc2ncnn2C1c1ccccc1F (stereo not given)	11.9	2.5	-0.2	-2.4	14.1	93.3
Cc1cc(C)c(S(=O)(=O)Nc2ccc(Cl)cn2)c(C)c1	4.0	1.2	5.0	1.7	-5.9	95.4
CCOc1ccccc1C(=O)Oc1ccc2ccc(=O)oc2c1	25.5	2.4	4.3	-2.2	-23.9	96.1
Cc1ccc(CNc2nc(N)c([N+](=O)[O-])c(NCCO)n2)cc1	16.0	50.7*	-39.2	1.9	-4.1	99.5
Cc1ccnc(NC(=O)C(C)n2cc([N+](=O)[O-])cn2)c1 (stereo not given)	-9.1	25.4	-74.1*	-2.0	-4.1	115.2
COc1cccc(C(=O)Nc2nnc(-c3ccc(Cl)cc3)o2)c1	-87.2*	-0.4	-0.7	-0.8	22.6	126.2
CCn1c2ccc(C)cc2c2nc3cc(C(=O)O)ccc3nc21	46.3	27.5	-5.3	56.6*	-84.2	112.1
Cc1ccc(-c2nc3ccccc3c(=O)n2NC(=S)N(C)C)cc1	10.6	-4.0	0.3	-0.1	21.3	88.9
CC(=O)Nc1cccc(-c2csc(N)n2)c1	29.3	1.9	-3.5	0.4	12.4	101.4
CN(C)S(=O)(=O)c1cccc(C(=O)OCC(=O)NC2CCCc3ccccc32)c1 (stereo not given)	34.5	-1.8	2.8	0.7	5.9	111.1
CCc1ccc(C(=O)Nc2cc(S(=O)(=O)N3CCOCC3)ccc2N2CCOCC2)cc1	nt	-2.2	nt	-1.7	nt	93.2
CC(=O)NC(c1ccc(Cl)cc1Cl)c1ccc2cccnc2c1O (stereo not given)	-83.6*	-3.6	3.3	-0.4	-16.2	103.7
COc1ccc(NC(=O)CN(C)Cc2cccs2)cc1Cl	12.8	1.6	-0.5	-0.7	22.8	111.7
O=C(c1cccc(C(=O)N2CCN(c3ccccc3F)CC2)c1)N1CCN(c2ccccc2F)CC1	15.9	-1.7	-3.9	-0.2	5.1	96.8
O=C1NN=C(c2ccc(Cl)cc2)CC1c1cccc(Br)c1 (stereo not given)	30.4	1.5	2.2	1.5	-28.8	105.7
CO[C@H]1C=CO[C@@]2(C)Oc3c(C)c(O)c4c(O)c(c(C=NN5CCN(C)CC5)c(O)c4c3C2=O)NC(=O)C(C)=CC=C[C@H](C)[C@H](O)[C@@H](C)[C@@H](O)[C@@H](C)[C@H](OC(C)=O)[C@@H]1C	-119.1*	-0.7	-2.8	0.6	8.2	95.7
CC(C)CNc1nc(N)c([N+](=O)[O-])c(NCC2CCCO2)n1 (stereo not given)	-1.3	58.9*	-36.5	1.2	-7.5	102.8
Cc1nonc1C(=O)N/N=C/c1ccc(O)c(O)c1	16.3	5.2	4.8	3.4	1.7	98.6
CCOC(=O)N/N=C\c1ccc([N+](=O)[O-])o1	-88.7*	-1.4	0.5	0.1	-16.0	113.0
CO[C@H]1C=CO[C@@]2(C)Oc3c(C)c(O)c4c(O)c(c(C=NN5CCN(C6CCCC6)CC5)c(O)c4c3C2=O)NC(=O)C(C)=CC=C[C@H](C)[C@H](O)[C@@H](C)[C@@H](O)[C@@H](C)[C@H](OC(C)=O)[C@@H]1C	-185.1*	nt	4.7	nt	-5.3	nt
CN(C)c1nc(N)c([N+](=O)[O-])c(NCCO)n1	12.8	0.5	-1.5	-1.1	-14.2	99.1
CCCCCCCC(=O)N/N=C/c1ccc([N+](=O)[O-])o1	-132.5*	1.2	-0.5	0.5	-19.9	93.3
SMILES	AI-2 QS mod	GSK3 alpha inh	GSK3beta inhib	STK33 kinase inh	PolyA inhibitor	CR mimetic SO
O=C(CN1C(=O)c2ccccc2C1=O)Nc1cccc(O)c1	?	-3.5	-0.4	-1.7	-4.8	106.4
Cc1cccc(/C(N)=N/OC(=O)c2ccc3c(c2)OCO3)c1	-25.7	34.8	-24.8	31.6*	11.1	107.1
Cn1c(=O)c2[nH]c(CCCC(=O)O)nc2n(Cc2ccccc2)c1=S	12.9	84.4*	-50.9*	0.8	2.1	108.5
CC1(C)Cc2cccc(C(=O)Nc3ccncc3)c2O1	31.8	72.8*	0.7	10.2	-5.3	90.8
CC(C)(C)OC(=O)NCCc1nnc(S(=O)(=O)Cc2ccc(Cl)cc2Cl)o1	-88.8*	-4.7	3.8	2.2	3.6	82.4
O=[N+]([O-])c1cnc(Sc2ccncn2)s1	-87.8*	1.2	1.4	-1.7	-16.2	112.4
Cc1ccccc1CNS(=O)(=O)c1c(C)[nH]c(C)c1C(=O)N1CCCCC1	-0.7	-1.2	4.0	-0.7	21.8	92.1
COc1cccc(CNC(=O)CSc2nc(=O)n(Cc3ccncc3)c3c2CCC3)c1	37.2	-3.8	4.6	-2.2	-9.2	108.8
CN(C)C/C=C/C(=O)Nc1cccc(-c2c[nH]c3ncnc(Oc4ccc(NC(=O)CC(=O)Nc5ccc(F)cc5)cc4F)c23)c1	nt	1.5	nt	62.5*	nt	82.2
Cc1nc2ccc(C(=O)NCc3ccc4c(c3)OCO4)cc2s1	-4.7	1.5	0.8	0.2	111.7*	149.5
Cc1ccc(NC2=NC3(CCCCC3)N=C(N)N2)c(C)c1	10.5	1.2	1.3	-0.4	?	99.9
N/C(=N\OC(=O)COc1ccccc1)c1ccncc1	-47.1	-4.4	-2.7	-0.2	9.6	95.7
COc1ccc2cc(C3CC(c4ccco4)=NN3S(=O)(=O)c3ccccc3)c(Cl)nc2c1 (stereo not given)	1.4	11.3	-2.5	10.6	-32.1	54.5*
c1cncc(Nc2nc(-c3cccnc3)cs2)c1	17.5	9.6	-10.6	34.0*	2.9	83.6
CC(C)c1ccc(OCC(=O)NNC(=O)c2cnccn2)cc1	-82.9*	-2.3	-1.1	-0.8	2.1	110.5
c1ccc(CSc2nc3ncccn3n2)cc1	nt	-4.1	nt	-0.5	nt	90.2
CCCC(=O)NC(c1ccc(Cl)cc1Cl)c1ccc2cccnc2c1O (stereo not given)	28.1	0.1	0.5	-2.6	-2.5	95.1
COc1cccc(C(=O)Nc2nnc(-c3ccc(F)cc3)o2)c1	-88.2*	-1.6	1.3	-1.6	-4.9	114.9
CCSc1nnc(NC(=O)c2ccccn2)s1	-121.2*	-2.6	-1.4	-2.3	-28.3	100.3
C/C(=N\NC(=O)C1CC1)c1ccc(C(C)(C)C)cc1	48.8	nt	-1.9	-0.4	nt	96.3
Cc1nn(C)cc1/C=C/C(=O)c1ccc(O)cc1	19.6	6.5	-0.5	31.3*	-1.8	95.0
CCC(Sc1ccc2nnc(-c3ccc(OC)c(OC)c3)n2n1)C(=O)O (stereo not given)	14.2	19.2	-0.1	38.1*	-20.8	86.1
COCCCNc1nc(N)c([N+](=O)[O-])c(NCC2CCCO2)n1 (stereo not given)	-11.9	81.1*	-0.1	1.2	-2.1	101.6
CCN(CC)CCCN(C(=O)Cn1nnc(-c2ccc(OC)c(OC)c2)n1)C(C(=O)NC(C)(C)C)c1ccc(F)cc1 (stereo not given)	1.1	0.1	4.0	-0.3	14.3	95.5
